Experimental data collected from several papers.
Target: Fibroblast growth factor receptor 4 (FGFR4, Homo sapiens, UniProt P22455)

SMILES	observed	mode	method	tested at	quantity	result
C1=C/COCc2cc(ccc2OCCN2CCCC2)Nc2nccc(n2)-c2cccc(c2)COC/1	binding			0.1 µM	remaining binding	100%
C=CC(=O)N1CCC[C@@H](n2nc(-c3ccc(Oc4ccccc4)cc3)c3c(N)ncnc32)C1	enzyme activity	inhibitor		1 µM	inhibition	8%
CCCCC(=O)Nc1ccc(-c2ccc3ncn(CCC)c(=O)c3c2)cn1	binding		competition with immobilised ligand	0.5 µM	remaining binding	100%
COc1ccc2[nH]c3c4[nH]c5ccc(OC)cc5c4c4c(c3c2c1)C(=O)NC4=O	binding			1 µM	remaining binding	85%
C=CC(=O)N1CCC([C@@H]2CCNc3c(C(N)=O)c(-c4ccc(Oc5ccccc5)cc4)nn32)CC1	cell-free assay			1 µM	inhibition	10%
C[C@H]1CC[C@H](n2c3cnccc3c3cnc(Nc4ccc5c(n4)CCN(C(=O)CO)C5)nc32)CC1	binding			1 µM	remaining binding	100%
COc1ccc2oc(-c3ccc4nc(N)oc4c3)c/c(=N\c3ccccc3NC(=O)CCN)c2c1	binding			1 µM	remaining binding	102%
CC(C)S(=O)(=O)c1ccc2nccc(Nc3ccc4sc(C5CCCC5)nc4c3)c2c1	enzyme activity	inhibitor		1 µM	activity vs control	108%
